The target of the assay is Protein-arginine deiminase type-4 (Homo sapiens) (UniProt Q9UM07). As to the kind of experiment: PAD4 enzyme inhibition, citrulline production – biochemical, colorimetric substrate assay, assay provider data, 0-15 µM, late-stage follow-up (AID 588417). To be noted: recombinant PAD4, BAEE substrate, citrulline colorimetric absorbance. The gist of the method:
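Material: recombinant PAD4 protein; Input: 0.2 µM PAD4; Reagent: BAEE substrate at 10 mM; Schedule: 15 min pretreatment plus 15 min reaction, 37 °C; Detection: absorbance at 540 nm after diacetyl monoxime/thiosemicarbazide color development; Replicates: duplicate measurements at each compound concentration.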

Molecules are shown by their SMILES. Active and inactive are the calls of the source.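 Rule for the calls: active = IC50 at or below 1 µM; inactive = IC50 above 1 µM.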

Sequence of Protein-arginine deiminase type-4 (Homo sapiens) (Q9UM07 whole entry, looked up): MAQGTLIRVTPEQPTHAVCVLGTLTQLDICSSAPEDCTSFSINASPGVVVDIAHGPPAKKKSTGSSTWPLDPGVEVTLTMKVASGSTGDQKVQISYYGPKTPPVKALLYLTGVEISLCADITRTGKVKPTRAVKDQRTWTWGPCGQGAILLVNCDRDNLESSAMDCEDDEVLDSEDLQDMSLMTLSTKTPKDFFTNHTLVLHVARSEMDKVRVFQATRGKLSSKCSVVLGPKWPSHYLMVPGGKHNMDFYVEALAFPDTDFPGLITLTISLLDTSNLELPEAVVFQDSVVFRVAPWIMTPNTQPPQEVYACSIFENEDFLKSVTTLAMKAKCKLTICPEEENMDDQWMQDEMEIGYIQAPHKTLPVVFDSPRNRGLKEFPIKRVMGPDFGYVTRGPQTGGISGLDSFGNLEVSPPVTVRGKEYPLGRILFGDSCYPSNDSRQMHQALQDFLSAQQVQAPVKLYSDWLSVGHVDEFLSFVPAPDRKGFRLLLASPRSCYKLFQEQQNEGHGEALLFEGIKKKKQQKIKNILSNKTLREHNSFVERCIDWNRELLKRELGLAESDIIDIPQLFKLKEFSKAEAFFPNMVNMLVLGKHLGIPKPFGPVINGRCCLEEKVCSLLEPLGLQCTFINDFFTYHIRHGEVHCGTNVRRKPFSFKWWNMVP

Consider `COC1=C(Br)C(=O)c2nc(-c3ccccn3)ccc2C1=O`, for which the IC50 entry was “inactive”.
